Data reported in ChEMBL document CHEMBL4831507, “Development of FABP4/5 inhibitors with potential therapeutic effect on type 2 Diabetes Mellitus” (Eur J Med Chem, 2021).
The source made the active and inactive calls. The rule behind the calls is not given here.

Tests used:
[1] = target: T1, Fatty acid-binding protein, adipocyte (Homo sapiens, UniProt P15090); test: Binding affinity to FABP4 (unknown origin) by microscale thermophoresis analysis
Target sequence in this assay (P15090 whole entry): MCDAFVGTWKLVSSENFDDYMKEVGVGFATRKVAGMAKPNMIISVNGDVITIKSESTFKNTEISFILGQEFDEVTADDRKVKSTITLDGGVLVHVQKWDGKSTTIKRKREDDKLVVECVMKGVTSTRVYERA

Mus musculus [2] = test: Improvement in lipid homeostasis in C57BL/KsJ-db/db mouse assessed as increase in high density cholesterol level in serum at 50 mg/kg, po administered for 8 weeks; format: functional, organism-based
Procedure, shortened: (§1)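 Male db/db mice, 6 weeks old, 10 per group, dosed 50 mg/kg by gavage daily for 8 weeks; vehicle 0.5% CMC-Na. Lean littermates received vehicle. Body weight recorded twice weekly; 6-h fasting tail glucose by glucometer weekly. OGTT on day 45: overnight fast, glucose 0.5 g/kg by gavage. ITT on day 51: 6-h fast, insulin 0.85 IU/kg ip. Glucose AUC calculated. Final serum taken after 6-h fast; HDL-C, LDL-C, TG, TCH and FABP4 measured by kits. Liver Akt and p-Akt(Ser473) by western blot.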

Mus musculus [3] = test: Improvement in lipid homeostasis in C57BL/KsJ-db/db mouse assessed as effect on triglyceride level in serum at 50 mg/kg, po administered for 8 weeks; format: functional, organism-based; procedure, shortened: as §1
3T3-L1 [4] = test: Inhibition of FABP4 secretion in mouse 3T3-L1 cells assessed as reduction in FABP4 level in conditioned medium at 50 uM incubated for 24 hrs by immunoblotting analysis; format: functional, cell-based
Procedure, shortened: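 Mature 3T3-L1 adipocytes starved for 6 h in DMEM with 0.5% BSA, then treated with compound at […] for 24 h. Conditioned medium ultrafiltered; lysate and medium protein measured by BCA. FABP4 immunoblotted with GAPDH, ECL detection, densitometry. Three independent experiments.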

Mus musculus [5] = test: Reduction in FABP4 level in serum of C57BL/KsJ-db/db mouse at 50 mg/kg, po administered for 8 weeks; format: functional, organism-based; procedure, shortened: as §1
3T3-L1 [6] = test: Anti-lipolytic activity in mouse 3T3-L1 cells assessed as inhibition of forskolin-stimulated glycerol release at 80 uM preincubated for 24 hrs followed by forskolin stimulation for 1 hr; format: functional, cell-based; details: time 25.0 hrs
[7] = AUC in ICR mouse at 3 mg/kg, po measured for 24 hrs by LC-MS/MS analysis; format: ADME, organism-based; set-up: dose 3 mg/kg, time 24 hrs; details: in vivo
Procedure, shortened: (§2)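 Male ICR mice, 20-25 g, three per group. Oral dose 3 mg/kg in PBS with 5% DMSO and 0.5% HPMC; iv dose 1 mg/kg in DMSO/EtOH/PEG300/NaCl (5/5/40/50). Blood sampled at 0.25, 0.5, 1, 2, 4, 8 and 24 h. Plasma drug measured by LC-MS/MS. Mean ± SEM, n = 3.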

Homo sapiens [8] = organism: Homo sapiens; test: Selectivity ratio of IC50 for FABP3 (unknown origin) to IC50 for FABP5 (unknown origin)
Procedure, shortened: (§3)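 1,8-ANS displacement using purified recombinant FABP3, FABP4 or FABP5. Compound incubated with protein and 1,8-ANS in phosphate buffer for 3 min at room temperature. Fluorescence read at ex 370/em 470 nm. IC50 by nonlinear regression, mean ± SD of three independent experiments.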

THP-1 [9] = test: Antiinflammatory activity against LPS-induced human THP-1 cells assessed as inhibition of MCP-1 gene expression at 25 uM incubated for 18 hrs followed by LPS-stimulation and measured after 6 hrs by qRT-PCR analysis; format: functional, cell-based; details: time 24.0 hrs
Procedure, shortened: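 THP-1 cells (1 per 48-well, 3*10⁵) differentiated with 100 nM PMA for 24 h, then washed with PBS. Compound at […] or 0.1% DMSO for 18 h, then 100 ng/ml LPS for 6 h. RNA extracted with TRIzol. MCP-1 mRNA by RT-qPCR, 2^-ΔΔCT method.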

[10] = Oral bioavailability in ICR mouse at 3 mg/kg measured for 24 hrs by LC-MS/MS analysis; format: ADME, organism-based; details: in vivo; procedure, shortened: as §2
[11] = Toxicity in C57BL/KsJ-db/db mouse assessed as effect on body weight at 50 mg/kg, po administered for 8 weeks; format: organism-based; details: in vivo, 1344 h; procedure, shortened: as §1
Homo sapiens [12] = organism: Homo sapiens; test: Selectivity ratio of IC50 for FABP3 (unknown origin) to IC50 for FABP4 (unknown origin); procedure, shortened: as §3
[13] = target: T1, Fatty acid-binding protein, adipocyte; test: Displacement of 1,8-ANS from FABP4 (unknown origin) incubated for 3 mins by fluorescence based analysis; procedure, shortened: as §3
Target sequence in this assay (P15090 whole entry): as above

[14] = Cmax in ICR mouse at 3 mg/kg, po and 1 mg/kg, iv measured for 24 hrs by LC-MS/MS analysis; format: ADME, organism-based; set-up: time 24 hrs, dose 3 mg/kg; details: in vivo; procedure, shortened: as §2
Mus musculus [15] = test: Antidiabetic activity in C57BL/KsJ-db/db mouse assessed as improvement in glucose metabolism at 50 mg/kg, po administered for 45 days by oral glucose tolerance test; format: functional, organism-based; details: time 45.0 day; procedure, shortened: as §1
[16] = Half life in ICR mouse at 1 mg/kg, iv measured for 24 hrs by LC-MS/MS analysis; format: ADME, organism-based; details: in vivo; procedure, shortened: as §2
[17] = AUC in ICR mouse at 1 mg/kg, iv measured for 24 hrs by LC-MS/MS analysis; format: ADME, organism-based; set-up: dose 1 mg/kg, time 24 hrs; details: in vivo; procedure, shortened: as §2
[18] = Clearance in ICR mouse at 3 mg/kg, po and 1 mg/kg, iv measured for 24 hrs by LC-MS/MS analysis; format: ADME, organism-based; details: in vivo; procedure, shortened: as §2
[19] = Half life in ICR mouse at 3 mg/kg, po measured for 24 hrs by LC-MS/MS analysis; format: ADME, organism-based; details: in vivo; procedure, shortened: as §2
3T3-L1 [20] = test: Cytotoxicity against mouse 3T3-L1 cells assessed as reduction in cell viability at 100 uM incubated for 24 hrs by CCK8 assay; format: cell-based; details: 3t3-l1, 24 h
Mus musculus [21] = test: In vivo activation of […] signaling in C57BL/KsJ-db/db mouse assessed as increase in Akt phosphorylation at Ser473 in liver at 50 mg/kg, po administered for 8 weeks by western blot analysis; format: functional, organism-based; procedure, shortened: as §1
[22] = target: T1, Fatty acid-binding protein, adipocyte; test: Displacement of 1,8-ANS from FABP4 (unknown origin) at 25 uM incubated for 3 mins by fluorescence based analysis relative to control
Procedure, shortened: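 Single-concentration percent inhibition in the 1,8-ANS displacement assay with FABP4. Compound incubated with protein and probe in phosphate buffer for 3 min at room temperature; fluorescence read at ex 370/em 470 nm.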
Target sequence in this assay (P15090 2-132 limits assumed): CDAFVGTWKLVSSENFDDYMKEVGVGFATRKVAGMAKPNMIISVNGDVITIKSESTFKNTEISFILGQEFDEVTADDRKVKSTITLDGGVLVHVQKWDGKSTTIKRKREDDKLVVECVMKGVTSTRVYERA

Mus musculus [23] = test: Antidiabetic activity in C57BL/KsJ-db/db mouse assessed as reduction in fasting blood glucose level at 50 mg/kg, po administered for 7 weeks; format: functional; details: 1176 h; procedure, shortened: as §1
[24] = target: Fatty acid-binding protein, heart (Homo sapiens, UniProt P05413); test: Displacement of 1,8-ANS from FABP3 (unknown origin) incubated for 3 mins by fluorescence based analysis; procedure, shortened: as §3
Sequence of Fatty acid-binding protein, heart (P05413 whole entry): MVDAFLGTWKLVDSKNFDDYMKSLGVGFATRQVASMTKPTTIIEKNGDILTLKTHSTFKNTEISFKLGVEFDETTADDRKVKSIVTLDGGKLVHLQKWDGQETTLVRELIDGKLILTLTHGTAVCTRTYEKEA

Mus musculus [25] = test: Improvement in lipid homeostasis in C57BL/KsJ-db/db mouse assessed as effect on total cholesterol level in serum at 50 mg/kg, po administered for 8 weeks; format: functional, organism-based; procedure, shortened: as §1
[26] = target: T2, Fatty acid-binding protein 5 (Homo sapiens, UniProt Q01469); test: Binding affinity to FABP5 (unknown origin) by microscale thermophoresis analysis
T2 sequence (Q01469 whole entry): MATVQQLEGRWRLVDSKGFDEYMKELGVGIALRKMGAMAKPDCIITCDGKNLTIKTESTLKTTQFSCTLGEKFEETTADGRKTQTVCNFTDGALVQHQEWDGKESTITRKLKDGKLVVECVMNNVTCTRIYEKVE

Mus musculus [27] = test: Antidiabetic activity in C57BL/KsJ-db/db mouse assessed as improvement in insulin resistance at 50 mg/kg, po administered for 51 days by insulin tolerance test; format: functional, organism-based; details: time 51.0 day; procedure, shortened: as §1
[28] = target: T2, Fatty acid-binding protein 5; test: Displacement of 1,8-ANS from FABP5 (unknown origin) incubated for 3 mins by fluorescence based analysis
THP-1 [29] = test: Cytotoxicity against human THP-1 cells assessed as reduction in cell viability at 50 uM incubated for 24 hrs by CCK8 assay; format: cell-based; details: thp-1, 24 h
[30] = Metabolic stability in mouse liver microsomes assessed as half life at 0.1 uM preincubated for 10 mins followed by NADPH addition and measured for 60 mins by LC-MS/MS analysis; format: ADME, Microsome; details: time 70 min
Procedure, shortened: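 Mouse liver microsomes 0.33 mg/mL in 0.1 M Tris pH 7.4 with 5 mM MgCl₂, 0.01% DMSO and 0.005% BSA. Compound final […]. Preincubated 10 min at 37 °C; reaction started with 1 mM NADPH. Samples at 0, 7, 17, 30 and 60 min quenched with cold methanol, then analysed by LC-MS/MS.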

COc1c(-c2ccc(F)cc2C)cc(S(=O)(=O)Nc2ccc(F)c(CC(=O)O)c2)c2ccccc12
Kd [1]: 3.14 µM
Activity (Mus musculus [2]): Active
Activity (Mus musculus [3]): inactive
inhibition (3T3-L1 [4]): Active
inhibition (Mus musculus [5]): Active
Activity (3T3-L1 [6]): Active
AUC at 24 h [7]: 1740 ng·h/mL
Ratio IC50 (Homo sapiens [8]): 14.7
Activity (THP-1 [9]): Active
bioavailability [10]: 29.9%
Activity [11]: Non-Toxic
Ratio IC50 (Homo sapiens [12]): 22.3
IC50 [13]: 3.78 µM
Cmax [14]: 478 ng/mL
Activity (Mus musculus [15]): Active
half-life [16]: 1.78 h
AUC at 24 h [17]: 1940 ng·h/mL
clearance [18]: 8.56 mL/min/kg
half-life [19]: 6.04 h
Activity (3T3-L1 [20]): Non-Toxic
Activity (Mus musculus [21]): Active
inhibition [22]: 94%
inhibition in vivo at 50 mg/kg (Mus musculus [23]): 28.1%
IC50 [24]: 84.4 µM
Activity (Mus musculus [25]): inactive
Kd [26]: 14.1 µM
Activity (Mus musculus [27]): Active
IC50 [28]: 5.72 µM
Activity (THP-1 [29]): Non-Toxic
half-life at 0.1 µM [30]: 1.47 h
